Data taken from ChEMBL document CHEMBL1127085, “Derivatives of 2-(dipropylamino)tetralin: effect of the C8-substituent on the interaction with 5-HT1A receptors” (J Med Chem, 1993).

Key:
Rattus norvegicus [1] = test: Induction of clear-cut 5-HT motor syndrome in reserpine (5 mg/kg, sc) pretreated rats at the dose of 10 micro mol/kg; assay type: functional
[2] = molecular target: T1, 5-hydroxytryptamine receptor 1A (Rattus norvegicus, UniProt P19327); test: Binding affinity of 5-hydroxytryptamine 1A receptor using [3H]-8-OH-DPAT as radioligand.
T1 sequence (P19327 whole entry): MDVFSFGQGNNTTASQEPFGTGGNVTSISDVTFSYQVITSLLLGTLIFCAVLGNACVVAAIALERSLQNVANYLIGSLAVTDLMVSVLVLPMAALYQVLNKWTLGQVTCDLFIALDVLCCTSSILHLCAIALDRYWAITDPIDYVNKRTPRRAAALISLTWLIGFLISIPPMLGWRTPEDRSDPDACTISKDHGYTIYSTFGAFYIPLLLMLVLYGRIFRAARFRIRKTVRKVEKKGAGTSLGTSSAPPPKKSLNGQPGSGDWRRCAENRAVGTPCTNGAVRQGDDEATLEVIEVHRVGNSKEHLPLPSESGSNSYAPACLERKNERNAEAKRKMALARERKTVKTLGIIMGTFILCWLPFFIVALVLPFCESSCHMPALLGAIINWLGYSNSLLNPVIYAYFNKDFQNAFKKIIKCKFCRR
How it was run: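 Membranes from cortex and hippocampus of male Sprague-Dawley rats, pooled from at least six rats, preincubated with 10 µM pargyline. Assay used 2 nM [3H]-8-OH-DPAT, test compound at 1-300 nM and 5 mg/mL tissue in 50 mM Tris-HCl with 4.0 mM CaCl2 and 5.7 mM ascorbate, pH 7.5. Incubated 10 min at 37 °C, filtered on GF/B, scintillation counted.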

[3] = molecular target: T2, Dopamine receptor (Rattus norvegicus) (UniProt P25115+P19020+P30729+P18901+P61169); test: Dopamine (DA) turnover in rat corpus striatum; assay type: functional, tissue-based
How it was run: (§1)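 Rats given compound sc in 0.9% NaCl (screening dose typically 32 µmol/kg); decapitated about 30 min after dosing. Hippocampus and corpus striatum dissected and frozen. Perchloric acid homogenates analysed by HPLC with electrochemical detection. Turnover taken as 5-HIAA/5-HT or DOPAC/DA, expressed as percent of saline control. Means ± SEM; n = 5-7 controls, 4-6 treated. ANOVA with Tukey test.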

[4] = molecular target: T3, 5-hydroxytryptamine receptor 1A (Rattus norvegicus) (UniProt P19327); test: Induction of clear-cut 5-HT motor syndrome in normal rats at the dose of 32 micro mol/kg; assay type: functional
T3 sequence (whole entry): T1 sequence (P19327 whole entry)

[5] = molecular target: T3, 5-hydroxytryptamine receptor 1A (Rattus norvegicus); test: 5-HT (serotonin) turnover in rat hippocampus (p<0.05); assay type: functional, tissue-based
How it was run: (§2)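 Rats dosed sc (screening dose typically 32 µmol/kg, in 0.9% NaCl, 2 mL/kg); decapitated 5-10 min after the 30-min rating, […]. Hippocampus dissected and frozen. 5-HIAA/5-HT ratio measured by HPLC with electrochemical detection (+0.85 V) after perchloric acid homogenisation. Reported as percent of saline control, mean ± SEM, n = 4-6 per group; ANOVA with Tukey test.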

[6] = molecular target: T3, 5-hydroxytryptamine receptor 1A (Rattus norvegicus); test: Number of rats displaying the 5-HT syndrome or leaving the cage out of the number of rats tested; assay type: functional
Rattus norvegicus [7] = test: Change in body temperature of rats upon administration after 30 minutes; assay type: functional
How it was run: (§3)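 Colonic temperature taken with an electrical thermometer probe 3.5 cm deep, before and 30 min after sc injection in saline. Change reported in °C as mean ± SEM; animal numbers as in the cage-leaving test. ANOVA with Tukey test.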

[8] = molecular target: T2, Dopamine receptor (Rattus norvegicus); test: Effect of accumulation of DOPA in rat striatum at the dose of 32 umol/kg; assay type: functional, tissue-based
How it was run: (§4)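 Test compound given sc in 0.9% NaCl. NSD 1015 (287 µmol/kg sc) given 30 min later to inhibit aromatic L-amino acid decarboxylase; rats decapitated after a further 30 min. Hippocampus and striatum stored at -40 °C for up to 1 week. Perchloric acid homogenates with α-methyl-5-hydroxytryptophan internal standard; 5-HTP and DOPA measured by HPLC-EC. Percent of control, means ± SEM; ANOVA with Tukey test.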

Rattus norvegicus [9] = test: Change in body temperature of rats upon administration after 30 minutes (p<0.01); assay type: functional; how it was run: as §3
[10] = molecular target: T3, 5-hydroxytryptamine receptor 1A (Rattus norvegicus); test: Induction of clear-cut 5-HT motor syndrome in reserpine (5 mg/kg, sc) pretreated rats at the dose of 32 micro mol/kg; assay type: functional, organism-based
[11] = molecular target: T3, 5-hydroxytryptamine receptor 1A (Rattus norvegicus); test: 5-HT (serotonin) turnover in rat hippocampus (p<0.01); assay type: functional, tissue-based; how it was run: as §2
[12] = molecular target: T3, 5-hydroxytryptamine receptor 1A (Rattus norvegicus); test: Effect of 5-HT accumulation in rat hippocampus at the dose of 32 umol/kg (p<0.01); assay type: functional, tissue-based; how it was run: as §4
Rattus norvegicus [13] = test: Effect of DOPA accumulation in rat striatum at the dose of 32 umol/kg (p<0.1); assay type: functional; how it was run: as §4
[14] = molecular target: T3, 5-hydroxytryptamine receptor 1A (Rattus norvegicus); test: Induction of clear-cut 5-HT motor syndrome in reserpine (5 mg/Kg, sc) pretreated rats at the dose of 32 uM/Kg; assay type: functional, organism-based
[15] = molecular target: T3, 5-hydroxytryptamine receptor 1A (Rattus norvegicus); test: 5-HT (serotonin) turnover in rat hippocampus; assay type: functional, tissue-based; how it was run: as §1
Rattus norvegicus [16] = test: Induction of clear-cut 5-HT motor syndrome in reserpine (5 mg/Kg, sc) pretreated rats at the dose of 1 uM/Kg; assay type: functional
Rattus norvegicus [17] = test: Induction of clear-cut 5-HT motor syndrome in normal rats at the dose of 1 uM/Kg; assay type: functional
Rattus norvegicus [18] = test: Induction of clear-cut 5-HT motor syndrome in reserpine (5 mg/Kg, sc) pretreated rats at the dose of 10 uM/Kg; assay type: functional
Rattus norvegicus [19] = test: Induction of clear-cut 5-HT motor syndrome in normal rats at the dose of 10 uM/Kg; assay type: functional
[20] = molecular target: T3, 5-hydroxytryptamine receptor 1A (Rattus norvegicus); test: Antagonistic effect on 5-HT syndrome or behavior of rat induced by (R)-1 at the dose of 32 and 1.0 umol/kg of compound (R)-1; assay type: functional
How it was run: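 Compound (32 µmol/kg sc) or saline injected 10 min before (R)-8-OH-DPAT (1.0 µmol/kg sc). Flat body posture, forepaw treading and hindlimb abduction scored during 30 min of observation. Results as number of rats showing the behaviour out of number tested; Fisher's exact probability test.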

Rattus norvegicus [21] = test: Antagonistic effect on body temperature of rat induced by (R)-1 at the dose of 32 and 1.0 umol/kg of compound (R)-1; assay type: functional
How it was run: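 Compound (32 µmol/kg sc) or saline injected 10 min before (R)-8-OH-DPAT (1.0 µmol/kg sc). Colonic temperature taken before injection and 30 min later; result is the change from the preinjection value. One-way ANOVA with Tukey HSD test.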

Rattus norvegicus [22] = test: Induction of clear-cut 5-HT motor syndrome in normal rats at the dose of 32 umol/kg; assay type: functional
Rattus norvegicus [23] = species on record: Rattus norvegicus; test: Dopamine (DA) turnover in rat corpus striatum (p<0.05); assay type: functional; how it was run: as §1
Rattus norvegicus [24] = test: Induction of clear-cut 5-HT motor syndrome in normal rats at the dose of 30 micro mol/kg; assay type: functional

Work on `C#Cc1cccc2c1CC(N(CCC)CCC)CC2` (racemic) yielded a Behavioral effect (Rattus norvegicus [1]) of 1 and a Ki [2] of 0.004 µM.

Work on `CCCN(CCC)[C@H]1CCc2cccc(OC)c2C1` yielded a Turnover [3] of 79, a Behavioral effect [4] of 4 and a Turnover [5] of 80. It also gave a No. of rats [6] of 0 and a Temperature (Rattus norvegicus [7]) of -1.5.

`C#Cc1cccc2c1C[C@H](N(CCC)CCC)CC2` was tested, and the Turnover [3] was 78, the Accumulation [8] was 59 and the Temperature (Rattus norvegicus [9]) was -1.6. The Behavioral effect [4] was 4, the Behavioral effect [10] was 4 and the Turnover [11] was 73. For the same compound, the Accumulation [12] was 43, the No. of rats [6] was 0 and the Accumulation (Rattus norvegicus [13]) was 50. The Ki [2] was 0.022 µM.

`CCCN(CCC)[C@H]1CCc2cccc(CO)c2C1` showed a Turnover [3] of 121, an Accumulation [8] of 101 and a Behavioral effect [4] of 4. It also gave a Turnover [5] of 75, a Behavioral effect [10] of 0 and an Accumulation [12] of 58. For the same compound, the No. of rats [6] was 0, the Temperature (Rattus norvegicus [7]) was -2.2 and the Ki [2] was 0.13 µM.

`CCCN(CCC)C1CCc2cccc(-c3ccccc3)c2C1` (racemic) showed a Behavioral effect [10] of 0 and a Ki [2] of 0.012 µM.

`CCCN(CCC)C1CCc2cccc(C)c2C1` (racemic) gave a Ki [2] of 0.042 µM.

With `CCCCC(=O)c1cccc2c1CC(N(CCC)CCC)CC2` (racemic) the Behavioral effect [14] was 4 and the Ki [2] was 0.019 µM.

For `CCCN(CCC)[C@H]1CCc2cccc(C#N)c2C1`, the Behavioral effect [14] was 4 and the Ki [2] was 0.037 µM.

Compound `CCCN(CCC)[C@H]1CCc2cccc(C(C)=O)c2C1` has a Turnover [3] of 111, a Turnover [15] of 71 and a Behavioral effect (Rattus norvegicus [16]) of 4. The Behavioral effect (Rattus norvegicus [17]) was 4, the No. of rats [6] was 0 and the Temperature (Rattus norvegicus [7]) was -2.1.

Work on `CCCN(CCC)C1CCc2cccc(OS(=O)(=O)C(F)(F)F)c2C1` (racemic) yielded a Behavioral effect [10] of 0.

`CCCN(CCC)[C@@H]1CCc2cccc(C(=O)OC)c2C1` gave a Turnover [3] of 90, a Turnover [15] of 63 and a Behavioral effect (Rattus norvegicus [18]) of 4. It also gave a No. of rats [6] of 0, a Temperature (Rattus norvegicus [7]) of -2.3 and a Behavioral effect (Rattus norvegicus [19]) of 4.

`C#Cc1cccc2c1C[C@@H](N(CCC)CCC)CC2` gave a Turnover [3] of 82, an Accumulation [8] of 95 and a Temperature (Rattus norvegicus [9]) of -2.8. For the same compound, the Behavioral effect [4] was 4, the Behavioral effect [10] was 4 and the Turnover [11] was 66. The Accumulation [12] was 31, the No. of rats [6] was 0 and the Ki [2] was 0.016 µM.

Compound `CCCN(CCC)C1CCc2cccc(C(=O)c3ccccc3)c2C1` (racemic) has a Ki [2] of 0.0028 µM.

`CCCN(CCC)[C@H]1CCc2cccc(OS(=O)(=O)C(F)(F)F)c2C1` showed an Effect [20] of 4, a Turnover [3] of 104 and a Turnover [15] of 84. It also gave a No. of rats [6] of 1, a Temperature (Rattus norvegicus [21]) of -3.18 and a Temperature (Rattus norvegicus [7]) of 0.5. For the same compound, the Behavioral effect (Rattus norvegicus [22]) was 0.

Compound `CCCN(CCC)[C@@H]1CCc2cccc(OC)c2C1` has a Turnover (Rattus norvegicus [23]) of 70, a Temperature (Rattus norvegicus [9]) of -1.5 and a Behavioral effect (Rattus norvegicus [24]) of 4. It also gave a Turnover [11] of 66 and a No. of rats [6] of 0.
